Experimental data pooled from the literature.

CN1C(=O)CC(=O)N(c2ccccc2)c2cc(Cl)ccc21 — ED50 (MES seizures; rat; intraperitoneal): 36.3 mg/kg
CCCCCCCCCCCC(=O)NP(=O)(O)O — MIC (Bacillus anthracis; microbial growth; STERNE34F2): > 200 µg/mL
CC1=NN(CNc2ccc(O)cc2)C(=O)C1=NNn1c(-c2ccccc2)nc2ccccc2c1=O — MIC (Vibrio cholerae; microbial growth, broth dilution; 24 h): 107 µM
O=C(CCCCC1CCCCC1)NP(=O)(O)O — MIC (Bacillus anthracis; microbial growth; STERNE34F2): > 200 µg/mL
CC1=NN(CNc2ccc(C(=O)O)cc2)C(=O)C1=NNn1c(-c2ccccc2)nc2ccccc2c1=O — MIC (Vibrio cholerae; microbial growth, broth dilution; 24 h): 50.5 µM
CCOC(=O)Nc1ccc(NCc2ccc(F)cc2)cc1N — ED50 (MES seizures; rat; intraperitoneal): 4.01 mg/kg
CN[C@H](CC(C)C)C(=O)N[C@H]1C(=O)N[C@@H](CC(N)=O)C(=O)N[C@H]2C(=O)N[C@H]3C(=O)N[C@H](C(=O)N[C@H](C(=O)O)c4cc(O)cc(O)c4-c4cc3ccc4O)[C@H](O)c3ccc(c(Cl)c3)Oc3cc2cc(c3O[C@@H]2O[C@H](CO)[C@@H](O)[C@H](O)[C@H]2O[C@H]2C[C@](C)(N)[C@H](O)[C@H](C)O2)Oc2ccc(cc2Cl)[C@H]1O — MIC (Streptococcus pyogenes; microbial growth): 0.25 µg/mL
CC1=NN(CNC(=O)c2ccccc2)C(=O)C1=NNn1c(-c2ccccc2)nc2ccccc2c1=O — MIC (Vibrio cholerae; microbial growth, broth dilution; 24 h): 51.9 µM
CCCCCCCCCCCCCCCC(=O)NP(=O)(O)O — MIC (Bacillus anthracis; microbial growth; STERNE34F2): > 200 µg/mL
Cn1cnc2nc(NCc3ccc(Cl)c(Cl)c3)[nH]c(=O)c21 — MIC (Bifidobacterium; microbial growth, agar dilution; 48 h): > 32 µg/mL
O=C(O)CCCCCCCCCCCCCCCc1ccccc1 — IC50 (Leishmania infantum; parasite growth; mouse Splenocyte; 72 h, intracellular, amastigote): 3 to 6 µM
CC(=O)C1=C(O)C(CC(C)C)NC1=O (stereo not drawn) — MIC (Stenotrophomonas maltophilia; microbial growth; ATCC13637): > 200 µg/mL
CCCCCCCCCCCC(=O)CP(=O)(O)O — MIC (Bacillus anthracis; microbial growth; STERNE34F2): 50 µg/mL
CC1=NN(CNc2ccc(Cl)cc2)C(=O)C1=NNn1c(-c2ccccc2)nc2ccccc2c1=O — MIC (Vibrio cholerae; microbial growth, broth dilution; 24 h): 103 µM
O=C(CCCCC1CCCCC1)CP(=O)(O)O — MIC (Bacillus anthracis; microbial growth; STERNE34F2): 200 µg/mL
COC[C@@H](NC(C)=O)C(=O)NCc1ccc(OCc2ccccc2)cc1 — ED50 (MES seizures; rat; oral): < 10 mg/kg
OC[C@H]1O[C@@H](n2cnc3c(NC4CCCC4)ncnc32)[C@H](O)[C@@H]1O — ED50 (MES seizures; rat; oral): > 10 mg/kg
O=C(O)c1cn(C2CC2)c2cc(N3CCNCC3)c(F)cc2c1=O — MIC (Bacillus anthracis; microbial growth; 34F2): 0.781 µM
